# Results as given in ChEMBL document CHEMBL3763017, “Synthesis and evaluation of dual antiplatelet activity of bispidine derivatives of N-substituted pyroglutamic acids” (Eur J Med Chem, 2016).
# Activity calls are given as the source filed them. The rule behind the calls is not given here.
# Columns and labels:
# Mus musculus [1] = experiment: Antithrombotic activity in ferric chloride-induced Swiss albino mouse arterial thrombosis model assessed as prolonged time to occlusion at 20 umol/kg, po measured after 4 hrs (reference value: 9.5 +/- 0.4 mins); format: functional
# Platelet [2] = experiment: Inhibition of U46619-induced protein tyrosine phosphorylation in human platelets preincubated at 3 to 100 uM for 5 mins followed by U46619 stimulation for 10 mins by Western blot analysis; format: functional, cell-based
# Procedure, shortened: (§1)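 Washed human platelets in Tyrode-HEPES pH 7.4 preincubated 5 min at 37 °C with 0.4% DMSO or compound (3–100 μM). Stimulated 10 min with collagen (1 μg/ml) or U46619 (0.25 μg/ml). Stopped with boiling Laemmli buffer; SDS-PAGE and anti-phosphotyrosine (4G10) immunoblot. Three separate experiments.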
# Platelet [3] = experiment: Inhibition of collagen-induced protein tyrosine phosphorylation in human platelets preincubated at 3 to 100 uM for 5 mins followed by collagen stimulation for 10 mins by Western blot analysis; format: functional, cell-based; procedure, shortened: as §1
# Platelet [4] = experiment: Inhibition of human platelet adhesion over collagen at 30 uM for 15 mins in absence of Mg2+ by microplate reader analysis; format: functional; conditions: 0.25 h
# Procedure, shortened: (§2)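 Wells coated overnight with fibrillar type I collagen and blocked with BSA. Washed platelets (1×10^8/ml) preincubated 15 min at 37 °C with compound or DMSO, then allowed to adhere 1 h at room temperature in Tyrode-HEPES with 1 mM Mg2+ or with Mg2+ replaced by 50 μM EDTA. Adherent cells quantified with p-nitrophenyl phosphate in citrate pH 5.4 (60 min, 25 °C), NaOH stop, A405.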
# Platelet [5] = experiment: Inhibition of human platelet adhesion over collagen for 15 mins in absence of Mg2+ by microplate reader analysis; format: functional, cell-based; procedure, shortened: as §2
# Platelet [6] = experiment: Inhibition of human platelet adhesion over collagen at 300 uM for 15 mins in absence of Mg2+ by microplate reader analysis; format: functional, cell-based; procedure, shortened: as §2
# Platelet [7] = experiment: Inhibition of human platelet adhesion over collagen at 300 uM for 15 mins in presence of Mg2+ by microplate reader analysis; format: functional, cell-based; procedure, shortened: as §2
# Platelet [8] = experiment: Inhibition of human platelet adhesion over collagen at 30 uM for 15 mins in presence of Mg2+ by microplate reader analysis; format: functional; conditions: 0.25 h; procedure, shortened: as §2
# Platelet [9] = experiment: Inhibition of human platelet adhesion over collagen for 15 mins in presence of Mg2+ by microplate reader analysis; format: functional, cell-based; procedure, shortened: as §2
# Plasma [10] = experiment: Anticoagulant activity in human plasma assessed as activated partial thromboplastin time at 30 to 300 uM; format: functional, cell-free
# Procedure, shortened: (§3)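 Human plasma from healthy donors, blood collected in CPD 1:7 and spun twice to give platelet-poor plasma. TT, PT and aPTT determined with commercial kits on a coagulometer. Hirudin 1 μg/ml served as reference anticoagulant; 0.4% DMSO vehicle.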
# Plasma [11] = experiment: Anticoagulant activity in human plasma assessed as prothrombin time at 30 to 300 uM; format: functional, cell-free; procedure, shortened: as §3
# Plasma [12] = experiment: Anticoagulant activity in human plasma assessed as thrombin time at 30 to 300 uM; format: functional, cell-free; procedure, shortened: as §3
# [13] = Antiplatelet activity in human platelet rich plasma assessed as inhibition of U46619-induced platelet aggregation at 30 uM preincubated for 5 mins followed by U46619 stimulation by turbidimetry; format: functional
# Procedure, shortened: (§4)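 Human PRP (1×10^8 platelets/ml) from healthy-donor blood spun at 1000 rpm for 10 min. Pre-treated 5 min with compound or 0.4% DMSO vehicle, then agonist added at 37 °C. Light-transmission aggregometry run at least 5–10 min; % aggregation calculated. Single-point screens at 30 μM, n = 3; mean ± SEM.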
# Mus musculus [14] = experiment: Antithrombotic activity in Swiss albino mouse assessed as protection against collagen-epinephrine induced pulmonary thromboembolism at 30 umol/kg, po after 1 hr; format: functional
# Procedure, shortened: (§5)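 Male Swiss albino mice (18–22 g) dosed orally in 0.5% carboxymethyl cellulose 1, 2, 4, 6, 12 or 24 h before challenge. Collagen (150 μg/ml) plus adrenaline (50 μg/ml) injected into the tail vein. Dead or hind-limb-paralysed mice counted over 15 min and expressed as % protection. Ten mice per drug group, five for vehicle.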
# [15] = Antiplatelet activity in human platelet rich plasma assessed as inhibition of collagen-induced platelet aggregation at 30 uM preincubated for 5 mins followed by collagen stimulation by turbidimetry; format: functional; procedure, shortened: as §4
# [16] = Antiplatelet activity in human platelet rich plasma assessed as inhibition of collagen-induced platelet aggregation preincubated for 5 mins followed by collagen stimulation by turbidimetry; format: functional
# [17] = Antiplatelet activity in human platelet rich plasma assessed as inhibition of U46619-induced platelet aggregation preincubated for 5 mins followed by U46619 stimulation by turbidimetry; format: functional
# Platelet [18] = experiment: Antiplatelet activity in human platelet rich plasma assessed as inhibition of ADP-induced platelet aggregation up to 300 uM preincubated for 5 mins followed by ADP stimulation by turbidimetry; format: functional
# Platelet [19] = experiment: Antiplatelet activity in human platelet rich plasma assessed as inhibition of TRAP-induced platelet aggregation up to 300 uM preincubated for 5 mins followed by TRAP stimulation by turbidimetry; format: functional
# Platelet [20] = experiment: Antiplatelet activity in human platelet rich plasma assessed as inhibition of CRP-XL-induced platelet aggregation up to 300 uM preincubated for 5 mins followed by CRP-XL stimulation by turbidimetry; format: functional
# Platelet [21] = experiment: Antiplatelet activity in human platelet rich plasma assessed as inhibition of ristocetin-induced platelet aggregation up to 300 uM preincubated for 5 mins followed by ristocetin stimulation by turbidimetry; format: functional
# Platelet [22] = experiment: Antiplatelet activity in human platelet rich plasma assessed as inhibition of arachidonic acid-induced platelet aggregation up to 300 uM preincubated for 5 mins followed by arachidonic acid stimulation by turbidimetry; format: functional
# [23] = Antiplatelet activity in human platelet rich plasma assessed as inhibition of arachidonic acid-induced platelet aggregation at 300 to 500 uM preincubated for 5 mins followed by arachidonic acid stimulation by turbidimetry; format: functional
# Mus musculus [24] = experiment: Antithrombotic activity in Swiss albino mouse assessed as protection against collagen-epinephrine induced pulmonary thromboembolism at 30 umol/kg, po after 4 hrs; format: functional; procedure, shortened: as §5
# Mus musculus [25] = experiment: Toxicity in Swiss albino mouse assessed as bleeding time at 30 umol/kg, po administered as single dose measured after 1 hr (reference value: 3.5 +/- 0.3 mins); format: organism-based; conditions: in vivo
# Mus musculus [26] = experiment: Toxicity in Swiss albino mouse assessed as bleeding time at 30 umol/kg, po administered as single dose measured after 4 hrs (reference value: 3.5 +/- 0.3 mins); format: organism-based; conditions: in vivo
# Aorta [27] = experiment: Inhibition of U46619-induced vasocontraction in Sprague-Dawley rat thoracic aoritc rings at 30 uM (reference value: 89.8 +/- 8.5%); format: functional; set-up: scale not given: the % may be the effect or the level left
# Aorta [28] = experiment: Inhibition of U46619-induced vasocontraction in Sprague-Dawley rat thoracic aoritc rings at 15 uM (reference value: 89.8 +/- 8.5%); format: functional; set-up: scale not given: the % may be the effect or the level left
# Aorta [29] = experiment: Inhibition of U46619-induced vasocontraction in Sprague-Dawley rat thoracic aoritc rings at 3 and 5 uM; format: functional
# Aorta [30] = experiment: Inhibition of KCl-induced vasocontraction in Sprague-Dawley rat thoracic aoritc rings; format: functional
# Mus musculus [31] = experiment: Antithrombotic activity in ferric chloride-induced Swiss albino mouse arterial thrombosis model assessed as prolonged time to occlusion at 30 umol/kg, po measured after 4 hrs (reference value: 9.5 +/- 0.4 mins); format: functional
smiles,measurement,setting,value
O=C([C@@H]1CCC(=O)N1Cc1ccccc1Br)N1CC2CC(CN(Cc3ccccc3)C2)C1,Time,Mus musculus [1],13.3 min
same,inhibition,Platelet [2],Active
same,inhibition,Platelet [3],Active
same,inhibition at 30 µM,Platelet [4],27%
same,inhibition,Platelet [5],Dose-dependent effect
same,inhibition,Platelet [6],Active
same,inhibition,Platelet [7],Active
same,inhibition at 30 µM,Platelet [8],27%
same,inhibition,Platelet [9],Dose-dependent effect
same,Activity,Plasma [10],inactive
same,Activity,Plasma [11],inactive
same,Activity,Plasma [12],inactive
same,inhibition at 30 µM,[13],79%
same,Activity,Mus musculus [14],40%
same,inhibition at 30 µM,[15],86%
same,IC50,[16],1.7 µM
same,IC50,[17],7.7 µM
same,inhibition,Platelet [18],inactive
same,inhibition,Platelet [19],inactive
same,inhibition,Platelet [20],inactive
same,inhibition,Platelet [21],inactive
same,inhibition,Platelet [22],inactive
same,inhibition (INH),[23],50%
same,Activity,Mus musculus [24],60%
same,Time,Mus musculus [25],3.4 min
same,Time,Mus musculus [26],4.3 min
same,Activity,Aorta [27],14.2%
same,Activity,Aorta [28],21.8%
same,inhibition,Aorta [29],inactive
same,inhibition,Aorta [30],inactive
same,Time,Mus musculus [31],20 min
